High-throughput results: PubChem BioAssay, several laboratories
A selection: hits, their analogues and other compounds. The true share with any hit is near 2.2%.
V-ATPase pHluor = regulators of yeast V-ATPase proton pumping, primary screen, pHLuorin cytosolic pH fluorescence; S. cerevisiae; response, % at 10 µM; actives 0.37% (n = 350,000); AID 504577, 2011; in the data active = response mostly above about 7.3%, no sharp cut-off; inactive = mostly below about 5.4%; also: actives read high
NR2E3 ag-1 = NR2E3 agonists in two-hybrid cells, primary screen, cell-based, luminescence, CHO-S, Gal4-NCOR/VP16-NR2E3. Photoreceptor-specific nuclear receptor (Homo sapiens), Q9Y5X4. luciferase. inhibition of corepressor binding, % at 3.98 µM. actives 0.35% (n = 360,000). AID 602229, 2012;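 active = inhibition above the mean of all tested compounds plus 3 SD, cut at about 70% in these data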;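 also: 0% = DMSO with NR2E3 transfected cells and 100% = cells lacking NR2E3 construct; higher means lower luciferase signal from less NR2E3 corepressor binding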
Target sequence (Q9Y5X4 whole entry, looked up, the tested form may be a part): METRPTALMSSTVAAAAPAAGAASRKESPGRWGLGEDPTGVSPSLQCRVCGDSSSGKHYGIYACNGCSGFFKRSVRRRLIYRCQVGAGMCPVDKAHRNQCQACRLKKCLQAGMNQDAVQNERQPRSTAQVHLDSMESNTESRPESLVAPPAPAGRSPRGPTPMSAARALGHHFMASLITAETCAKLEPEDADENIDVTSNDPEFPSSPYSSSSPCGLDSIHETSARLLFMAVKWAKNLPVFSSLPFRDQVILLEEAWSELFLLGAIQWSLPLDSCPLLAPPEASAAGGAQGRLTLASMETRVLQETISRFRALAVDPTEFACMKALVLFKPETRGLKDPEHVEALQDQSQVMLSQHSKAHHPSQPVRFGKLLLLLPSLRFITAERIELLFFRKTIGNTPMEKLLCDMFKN
GalR3 antag = GalR3 antagonists in HEK293 cells, primary screen, cell-based, fluorescence readout. Galanin receptor type 3 (Homo sapiens), O60755. HEK293 GalR3-CNG cAMP membrane potential fluorescence; galR3 body fused to GalR1 C-terminus. inhibition, % at 3 µM. actives 0.44% (n = 360,000). AID 651719, 2012;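 active = inhibition above the screen-wide average plus 3 SD, cut at about 13% in these data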;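 also: forskolin and galanin both at EC90 stimulate the cells; cAMP rise reported by CNG channel membrane potential dye signal; 0% = forskolin plus galanin with DMSO and 100% = forskolin alone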
Target sequence (O60755 1-299 limits assumed): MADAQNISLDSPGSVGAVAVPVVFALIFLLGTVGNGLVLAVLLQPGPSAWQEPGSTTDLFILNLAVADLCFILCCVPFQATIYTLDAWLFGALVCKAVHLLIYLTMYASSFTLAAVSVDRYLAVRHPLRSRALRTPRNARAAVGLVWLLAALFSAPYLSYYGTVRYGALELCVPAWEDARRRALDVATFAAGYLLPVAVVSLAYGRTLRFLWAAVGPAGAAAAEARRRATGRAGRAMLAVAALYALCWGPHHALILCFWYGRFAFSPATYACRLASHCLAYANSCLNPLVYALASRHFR
Env fusion inh = inhibitors of HIV-1 Env-driven cell-cell fusion, primary screen, HeLa-JRFL effector, CEM21 target cells, luciferase; inhibition, % at 12.3 µM; actives 1.1% (n = 360,000); AID 651610, 2012;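 active = mean replicate inhibition score of at least 50 and every replicate individually at or above 50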;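 also: 0% = plate neutral controls and 100% = maraviroc near 300 nM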
GAA850 FXN act = FXN promoter activators, primary screen, cell-based, luciferase luminescence, HEK293 lucGAA850. HEK293 lucGAA850 FXN promoter luciferase reporter, 24 h; percent of 10 µM SAHA response. actives 0.56% (n = 360,000). activation, % at 6 µM;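 active = activation above the average of all compounds screened plus 3 SD, cutoff fixed separately per campaign, cut at about 7.5% in these data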;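 also: 0% = DMSO wells and 100% = 10 µM SAHA wells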
NR2E3 ag-2 = inhibitors of NR2E3-RetCOR corepressor binding, primary screen, NR2E3 agonist project, biochemical, TR-FRET, GST-NR2E3, biotin-RetCOR; 1536-well; inhibition of corepressor binding, % at 4.78 µM; actives 0.12% (n = 320,000);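 active = percent inhibition above the cutoff of mean plus 3 SD of all tested compounds, set per screening campaign, cut at about 20% in these data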;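 also: 0% = DMSO wells and 100% = biotin wells as full block of FRET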
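Assay system: NR2E3–RetCOR corepressor complex. Quantity: 1.35 nM GST-NR2E3. Buffer or medium: pH 7.5 Tris-based buffer. Reagent: biotinylated RetCOR corepressor at 7 nM final. Schedule: 5 h at 4 °C. Detection: TR-FRET, emission read at 617 and 671 nm. Replicates: one well per compound, singlicate testing.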
NR2E3 ag conf = NR2E3 agonist confirmation in cells, cell-based, luminescence, CHO-S two-hybrid. shares compounds with NR2E3 ag-1. CHO-S mammalian two-hybrid NR2E3-NCOR, luciferase luminescence. inhibition, % at 3.98 µM. actives 51% (n = 2,300);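 active = average inhibition above a cutoff equal to the mean inhibition of all tested compounds plus one SD, cut at about 70% in these data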;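 also: 0% = DMSO in NR2E3 cells and 100% = DMSO in cells lacking NR2E3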
VP16 counter = GAL4-VP16 reporter modulators, confirmation, counter-screen for NR2E3 agonist project, cell-based, luminescence, CHO-S, high throughput; shares compounds with NR2E3 ag-1; AID 624379, 2012; inhibition, % at 3.98 µM; CHO-S GAL4-VP16 luciferase reporter; actives 29% (n = 2,300);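 active = mean inhibition above a cutoff equal to the average over all tested compounds plus one standard deviation, cut at about 70% in these data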;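 also: luciferase from a UAS reporter driven by GAL4-VP16 transactivation; 0% = DMSO with VP16-transfected cells and 100% = DMSO with cells lacking VP16; higher means less reporter light so more repression of VP16 activity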
The depositor's hits bear a star; ? = inconclusive; . = not tested or not shown; [ ] = remark or other dose.

SMILES	V-ATPase pHluor	NR2E3 ag-1	GalR3 antag	Env fusion inh	GAA850 FXN act	NR2E3 ag-2	NR2E3 ag conf	VP16 counter
Cc1cc(C)cc(NC(=O)C2CCCN(c3ncccn3)C2)c1 (stereo not given)	-2	-5	0	2	1	4	.	.
Cc1ccc([C@H]2C(C(=O)O)=CC[C@@H](c3ccc(C(C)C)cc3)N2S(=O)(=O)c2ccc(C)cc2)cc1	-1	92*	-6	5	-1	.	51	36
CC(CNC(=O)[C@H]1O[C@@H](n2cnc3c(=O)[nH]c(N)nc32)[C@H](O)[C@@H]1O)c1ccccc1 (stereo not given in full)	.	.	0	3	.	.	.	.
O=C(NNc1c([N+](=O)[O-])cc(C(F)(F)F)cc1[N+](=O)[O-])c1ccco1	6	61	-3	36	-3	-4	69	57
O=C(CNc1ccccc1F)Nc1cc(S(=O)(=O)N2CCCCC2)ccc1Cl	4	-19	-8	.	1	3	.	.
O=C(Nc1ccc(S(=O)(=O)N2CCOCC2)cc1)c1ccc(S(=O)(=O)N2CCOCC2)cc1	-6	17	-5	3	1	1	.	.
CC(=O)N1c2ccc(S(=O)(=O)NCCc3ccccc3)cc2CC1C (stereo not given)	0	73*	-7	-15	0	-1	55	50
CC(C)C#Cc1cnc2c(c1)C(=O)N([C@H](C)CO)C[C@H](C)[C@@H](CN(C)C(=O)C1CCC1)O2	.	.	.	8[16.7 µM]	.	.	.	.
Cc1cc(C)c(S(=O)(=O)/N=C2/C=C(Sc3ncn[nH]3)C(=O)c3ccccc32)cc1C	-2	102*	-7	18	-13	9	49	-12
O=C(C[C@H]1C=C[C@@H](NC(=O)C2CC2)[C@@H](CO)O1)NCc1ccncc1	.	.	.	16[16.7 µM]	.	.	.	.
CC(C)c1ccc(CC(=O)N2CCC2(C)C(=O)NCC(C)(C)C)cc1 (stereo not given)	.	10	-7	-34	1	.	.	.
Cc1nc(NS(=O)(=O)c2ccccc2)sc1C(=O)NNS(=O)(=O)c1ccccc1	2	-4	-10	-2	-1	3	.	.
CC1CCCN(S(=O)(=O)c2ccc3[nH]c(=O)cc(C(=O)NCCCN4CCCCCC4)c3c2)C1 (stereo not given)	0	-52	-8	-4	0	.	.	.
CCC(=O)Nc1ccc2c(c1)C(=O)N(C)C[C@@H](OC)[C@@H](C)CN(Cc1ccncc1)[C@H](C)CO2	.	.	.	-5[16.7 µM]	.	.	.	.
CN1C(=O)c2cc(NC(=O)c3ccc(F)cc3)ccc2OC[C@H]2O[C@@H](CC(=O)NCC3CCCCC3)CC[C@H]21	.	.	.	27[16.7 µM]	.	.	.	.
C[C@H](CO)N1C[C@H](C)[C@@H](CN(C)C(=O)Nc2cccc3ccccc23)Oc2c(NC(=O)c3ccncc3)cccc2C1=O	.	.	.	13[16.7 µM]	.	.	.	.
FC(F)(F)c1cnc(NNC(=S)Nc2ccc(Cl)cc2)c(Cl)c1	-2	70*	-2	55*	-4	1	94*	77*
COc1ccc(CNc2ncnc3sccc23)cc1	-1	94*	-10	9	-4	4	82*	63
Cc1ccc(Cl)cc1N1CCN(C(=O)C2CCN(S(=O)(=O)c3cccnc3)CC2)CC1	-2	52	0	.	2	0	53	40
O=C(NC1CCCc2c1cnn2-c1ccccc1F)c1ccccn1 (stereo not given)	-5	14	-7	-33	-6	1	.	.
CCN(CC)c1nc(-c2ccccn2)nc(-c2ccccc2)c1C#N	-1	83*	-3	?	-2	5	47	39
C[C@@H]1CN([C@H](C)CO)C(=O)c2cc(NC(=O)Nc3cccc4ccccc34)ccc2O[C@H]1CN(C)C(=O)Nc1ccc2c(c1)OCO2	.	.	.	-8[16.7 µM]	.	.	.	.
CC(=O)c1c(C)nc2ccccc2c1N	1	8	1	.	1	-1	.	.
C[C@@H]1CCCCO[C@H](CN(C)Cc2ccc(Cl)c(Cl)c2)[C@@H](C)CN([C@@H](C)CO)C(=O)c2cc(NS(=O)(=O)c3ccccc3)ccc2O1	.	.	.	36[16.7 µM]	.	.	.	.
COc1ccc(CN(C)C[C@H]2Oc3ccc(NC(=O)CCC(F)(F)F)cc3CC(=O)N([C@@H](C)CO)C[C@H]2C)cc1	.	.	.	-21[16.7 µM]	.	.	.	.
SMILES	V-ATPase pHluor	NR2E3 ag-1	GalR3 antag	Env fusion inh	GAA850 FXN act	NR2E3 ag-2	NR2E3 ag conf	VP16 counter
Cc1nc(-c2ccccn2)nc(N(C)c2ccccc2)c1Cl	-3	105*	-10	-8	-3	0	39	17
Cc1ccc(C(C#N)c2ccc(C(=O)c3ccc(F)cc3)cc2)cc1 (stereo not given)	.	49	2	.	0	3	59	45
O=[N+]([O-])c1cc(S(=O)(=O)Nc2cccc(C(F)(F)F)c2)ccc1-n1nnc2ccccc21	1	96*	-3	.	0	8	98*	87*
O=c1[nH]c2ccc(S(=O)(=O)N3CCN(c4ccccc4F)CC3)cc2s1	6	50	-5	15	0	-1	60	51
S=C(Nc1ccccc1)Nc1ccc(OCc2ccc(Cl)cc2Cl)cc1	7	75*	0	103*	-18	3	65	61
Cc1cc(=O)[nH]c(SCc2cccc3ccccc23)n1	-1	71*	-7	-3	1	-2	80*	57
CC(=O)N1c2ccc(S(=O)(=O)N3CCC(C(=O)N4CCN(c5ccc(Cl)cc5)CC4)CC3)cc2CC1C (stereo not given)	0	65	-8	20	-2	2	77*	68
Cc1cccc(C)c1NS(=O)(=O)c1ccc(-c2cnc(C3CC3)o2)cc1	-1	70*	0	15	-4	2	55	21
OC[C@@H]1CN(Cc2ccc(-c3ccccc3)cc2)C[C@H](n2cnc3c(NCc4ccncc4)ncnc32)O1	.	55	-2	35	-5	.	74*	53
CS(=O)(=O)N1[C@H](C(=O)NCCc2ccncc2)[C@@H](CO)[C@@H]2Cn3c(ccc(C4=CCCC4)c3=O)[C@@H]21	.	.	.	6[16.7 µM]	.	.	.	.
COc1ccc(CN(C)C[C@H]2OCCCC[C@H](C)Oc3ccc(NS(=O)(=O)c4c(C)noc4C)cc3C(=O)N([C@@H](C)CO)C[C@@H]2C)cc1	.	.	.	0[16.7 µM]	.	.	.	.
